Converted amounts (≈) assume the structure as drawn. The source made the active and inactive calls. No cut-off for these calls is given here.
How the values were obtained:
Plasmodium falciparum [1] = assay: Antiplasmodial activity against Plasmodium falciparum 3D7A infected in red blood cells preincubated for 24 hrs followed by [3H]-hypoxanthine addition measured after 24 hrs by scintillation counting; assay type: functional, cell-based
In short: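 Whole-cell growth assay on sensitive P. falciparum strain 3D7A by [3H]hypoxanthine incorporation; two or three independent biological replicates per value.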

[2] = Solubility of the compound in fasted state stimulated intestinal fluid at pH 6.5 by HPLC analysis; assay type: physicochemical; conditions: fasted state simulated intestinal fluid
In short: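 Solubility measured in fasted state simulated intestinal fluid, pH 6.5.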

Plasmodium falciparum [3] = assay: Antimalarial activity against Plasmodium falciparum 3D7 0087/N9 infected in po dosed mouse assessed as average daily exposure in whole blood required to reduce parasitemia administered 3 days post infection dosed once a day for four consecutive days measured 7 days post dose; assay type: functional, organism-based
Liver = assay: Intrinsic clearance in human liver microsomes at 0.5 uM up to 45 mins in presence of NADPH by HPLC-MS/MS analysis; assay type: ADME, microsome; conditions: 0.75 h
Plasmodium falciparum [4] = assay: Antimalarial activity against Plasmodium falciparum 3D7 0087/N9 infected in po dosed SCID mouse assessed as reduction in parasitemia administered 3 days post infection dosed once a day for four consecutive days measured after 7 days; assay type: functional; conditions: 3D7 0087/N9, po
In short: (§1)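 SCID mice engrafted with human parasite P. falciparum Pf 3D70087/N9; oral dosing started 3 days after infection, once daily for four consecutive days; parasitemia compared with untreated controls.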

Plasma [5] = assay: Drug level in Swiss CD1 mouse plasma treated with 5-([3,4'-Bipyridin]-2'-yl)-N-(4-(pyrrolidin-1-ylmethyl)phenyl)-1,3,4-oxadiazol-2-amine at 500 mg/kg, po by HPLC analysis; assay type: ADME, organism-based; conditions: in vivo
In short: (§2)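 Mice given high oral doses (250/300 and 500 mg/kg); plasma analysed by HPLC for parent compound and breakdown products, expressed as percentage levels.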

Plasma [6] = assay: Drug level in Swiss CD1 mouse plasma treated with 5-(3-(Pyridin-3-yl)-5-(trifluoromethyl)phenyl)-N-(4-(pyrrolidin-1-ylmethyl)phenyl)-1,3,4-oxadiazol-2-amine at 500 mg/kg, po by HPLC analysis; assay type: ADME, organism-based; conditions: in vivo; in short: as §2
[7] = Oral bioavailability in CD1 mouse at 10 mg/kg measured up to 24 hrs post dose by LC-MS/MS analysis; assay type: ADME, organism-based; conditions: in vivo
In short: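 Oral bioavailability in mouse after a single oral dose of 10 mg/kg.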

[8] = Lipophilicity, log D of compound at pH 7.4 by chromatographic method; assay type: physicochemical; conditions: buffer
Mus musculus = assay: (§3) Clearance in CD1 mouse at 1 mg/kg, iv measured up to 24 hrs post dose by LC-MS/MS analysis; assay type: ADME, organism-based; conditions: mouse, in vivo, 24 h
In short: (§4)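 Pharmacokinetics in mouse after a single intravenous dose of 1 mg/kg.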

[9] = Half life in CD1 mouse at 1 mg/kg, iv measured up to 24 hrs post dose by LC-MS/MS analysis; assay type: ADME, organism-based; conditions: in vivo; in short: as §4
Plasmodium falciparum [10] = assay: Antimalarial activity against Plasmodium falciparum 3D7 0087/N9 infected in SCID mouse assessed as reduction in parasitemia at 50 mg/kg, po administered 3 days post infection dosed once a day for four consecutive days measured 2 days; assay type: functional, organism-based; in short: as §1
[11] = Volume of distribution at steady state in CD1 mouse at 1 mg/kg, iv measured up to 24 hrs post dose by LC-MS/MS analysis; assay type: ADME, organism-based; conditions: in vivo, read-out: Vdss; in short: as §4
Plasmodium falciparum [12] = assay: Antimalarial activity against Plasmodium falciparum 3D7 0087/N9 infected in SCID mouse assessed as reduction in parasitemia at 120 mg/kg, po administered 3 days post infection dosed once a day for four consecutive days relative to control; assay type: functional; design: scale not given: the % may be the effect or the level left; in short: as §1
Plasmodium falciparum [13] = assay: Ratio of IC50 for chloroquine-resistant Plasmodium falciparum T9/94 infected in red blood cells to IC50 for wild type Plasmodium falciparum 3D7A infected in red blood cells; assay type: functional
HepG2 = assay: Cytotoxicity against human HepG2 cells at 25 uM; assay type: cell-based; conditions: hepg2, 25 µM
In short: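 HepG2 cells exposed to compound at 25 μM to assess mammalian cytotoxicity.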

Plasmodium falciparum [14] = assay: Ratio of IC50 for chloroquine/pyrimethamine-resistant Plasmodium falciparum V1/S infected in red blood cells to IC50 for wild type Plasmodium falciparum 3D7A infected in red blood cells; assay type: functional
Plasmodium falciparum [15] = assay: Ratio of IC50 for chloroquine/pyrimethamine/atovaquone-resistant Plasmodium falciparum Tm90C2B infected in red blood cells to IC50 for wild type Plasmodium falciparum 3D7A infected in red blood cells; assay type: functional
Plasmodium falciparum [16] = assay: Ratio of IC50 for chloroquine/atovaquone/cycloguanil-resistant Plasmodium falciparum FCR3 infected in red blood cells to IC50 for wild type Plasmodium falciparum 3D7A infected in red blood cells; assay type: functional
Plasmodium falciparum [17] = assay: Ratio of IC50 for chloroquine/pyrimethamine-resistant Plasmodium falciparum Tm90C2A infected in red blood cells to IC50 for wild type Plasmodium falciparum 3D7A infected in red blood cells; assay type: functional
Plasmodium falciparum [18] = assay: Ratio of IC50 for pyrimethamine-resistant Plasmodium falciparum TC08 infected in red blood cells to IC50 for wild type Plasmodium falciparum 3D7A infected in red blood cells; assay type: functional
[19] = Ratio of IC50 for chloroquine/pyrimethamine-resistant Plasmodium falciparum Dd2 infected in red blood cells to IC50 for wild type Plasmodium falciparum 3D7A infected in red blood cells; assay type: functional
[20] = Ratio of TC50 for human HepG2 to IC50 for antiplasmodial activity against Plasmodium falciparum 3D7A infected in red blood cells
In short: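 Denominator is the asexual P. falciparum 3D7A IC50 from a [3H]hypoxanthine incorporation assay, using two or three independent biological replicates. Numerator is the 50% toxicity value in HepG2 cells, expressed as Tox50/Pf 3D7 IC50.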

[21] = Ratio of IC50 for Plasmodium falciparum HB3 infected in red blood cells to IC50 for wild type Plasmodium falciparum 3D7A infected in red blood cells; assay type: functional
Plasma [22] = assay: Drug metabolism in Swiss CD1 mouse assessed as 2-(3-(Pyridin-3-yl)-5-(trifluoromethyl)benzoyl)-N-(4-(pyrrolidin-1-ylmethyl)phenyl)hydrazinecarboxamide in plasma at 300 to 500 mg/kg, po by HPLC analysis; assay type: ADME, organism-based; conditions: in vivo; in short: as §2
[23] = Chemical stability in SGF media at pH 1.6 after 14 hrs; assay type: physicochemical; conditions: simulated gi fluid, pH 1.6, 14 h
In short: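 Stability in simulated gastric fluid at pH 1.6, held at 37 °C for up to 24 h; checked for degradation products.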

[24] = as §3; assay type: ADME, organism-based; conditions: CD1, mouse, in vivo; in short: as §4
Plasmodium falciparum [25] = assay: Antimalarial activity against Plasmodium falciparum 3D7 0087/N9 infected in SCID mouse assessed as reduction in parasitemia at 67 mg/kg, po administered 3 days post infection dosed once a day for four consecutive days measured 7 days post dose; assay type: functional, organism-based; in short: as §1

CN1CCc2ncc(Nc3nnc(-c4cccc(-c5cccnc5)c4)o3)cc2C1
IC50 (Plasmodium falciparum [1]): 0.02 µM

CN1CCc2ccc(Nc3nnc(-c4cc(-c5cccnc5)ccn4)o3)cc2C1
solubility [2]: 390 µg/mL (≈ 1010 µM) | IC50 (Plasmodium falciparum [1]): 0.2 µM | AUCED90 (Plasmodium falciparum [3]): 1.4 µg.hr/ml/day | intrinsic clearance (Liver): < 0.5 mL/min/g | ED90 (Plasmodium falciparum [4]): 33.8 mg/kg

CN1CCc2ccc(Nc3nnc(-c4cc(F)cc(-c5cccnc5)c4)o3)cc2C1
IC50 (Plasmodium falciparum [1]): 0.05 µM | intrinsic clearance (Liver): < 0.5 mL/min/g

c1ccc(Nc2nnc(-c3cccc(-c4cccnc4)c3)o2)cc1
IC50 (Plasmodium falciparum [1]): 1.7 µM | intrinsic clearance (Liver): 1.8 mL/min/g

CN1CCc2ccc(Nc3nnc(-c4cncc(-c5cccnc5)c4)o3)cc2C1
IC50 (Plasmodium falciparum [1]): 0.03 µM | intrinsic clearance (Liver): 1.45 mL/min/g

CN1CCc2ccc(Nc3nnc(-c4ccc(F)c(-c5cccnc5)c4)o3)cc2C1
IC50 (Plasmodium falciparum [1]): 0.48 µM | intrinsic clearance (Liver): 2.2 mL/min/g

O=C(O)c1cc(-c2cccnc2)ccn1
Drug metabolism (Plasma [5]): Metabolite_Detected

O=C(NNC(=O)c1cc(-c2cccnc2)cc(C(F)(F)F)c1)Nc1ccc(CN2CCCC2)cc1
Drug metabolism (Plasma [6]): Metabolite_Detected

CN1CCc2ccc(Nc3nnc(-c4cccc(-c5cccnc5)n4)o3)cc2C1
IC50 (Plasmodium falciparum [1]): 1.9 µM

Clc1cccc(Nc2nnc(-c3cccc(-c4cccnc4)c3)o2)c1
IC50 (Plasmodium falciparum [1]): 5.53 µM | intrinsic clearance (Liver): 3.7 mL/min/g

O=C(O)c1cc(-c2cccnc2)cc(C(F)(F)F)c1
Drug metabolism (Plasma [6]): Metabolite_Detected

CN1CCc2ccc(Nc3nnc(-c4cc(-c5cccnc5)ccc4F)o3)cc2C1
IC50 (Plasmodium falciparum [1]): 0.05 µM | intrinsic clearance (Liver): 2.9 mL/min/g

CN(C)Cc1ccc(Nc2nnc(-c3cc(-c4cccnc4)cc(C(F)(F)F)c3)o2)cc1
solubility [2]: 57 µg/mL (≈ 130 µM) | IC50 (Plasmodium falciparum [1]): 0.03 µM | bioavailability [7]: 100% | chromatographic logD [8]: 3.2 to 3.3 | AUCED90 (Plasmodium falciparum [3]): < 2.5 µg.hr/ml/day | clearance (Mus musculus): 76.9 mL/min/kg | half-life [9]: 17.4 min | ED90 (Plasmodium falciparum [4]): < 20 mg/kg | Activity (Plasmodium falciparum [10]): Active

CN1CCOc2ccc(Nc3nnc(-c4cccc(-c5cccnc5)c4)o3)cc2C1
IC50 (Plasmodium falciparum [1]): 0.07 µM | Vd [11]: 2.6 L/kg | Activity (Plasmodium falciparum [12]): 81% | Ratio IC50 (Plasmodium falciparum [13]): 1 | bioavailability [7]: 26.6% | Activity (HepG2): Non-Toxic | Ratio IC50 (Plasmodium falciparum [14]): 1 | Ratio IC50 (Plasmodium falciparum [15]): 1 | Ratio IC50 (Plasmodium falciparum [16]): 1 | Ratio IC50 (Plasmodium falciparum [17]): 1 | Ratio IC50 (Plasmodium falciparum [18]): 1 | intrinsic clearance (Liver): 13.7 mL/min/g | Ratio IC50 [19]: 1 | ED90 (Plasmodium falciparum [4]): > 120 mg/kg | Ratio [20]: >100 | Ratio IC50 [21]: 1

CN1CCc2ccc(Nc3nnc(-c4ccnc(-c5cccnc5)c4)o3)cc2C1
IC50 (Plasmodium falciparum [1]): 0.07 µM

O=C(NNC(=O)c1cc(-c2cccnc2)ccn1)Nc1ccc(CN2CCCC2)cc1
Drug metabolism (Plasma [5]): Metabolite_Detected

CN(C)Cc1ccc(Nc2nnc(-c3cc(-c4cccnc4)cc(C(F)(F)F)c3)o2)cn1
IC50 (Plasmodium falciparum [1]): 0.09 µM | chromatographic logD [8]: 2.9

FC(F)(F)c1cc(-c2cccnc2)cc(-c2nnc(Nc3ccc(CN4CCCC4)cc3)o2)c1
IC50 (Plasmodium falciparum [1]): 0.03 µM | Drug metabolism (Plasma [22]): Metabolite_Detected | bioavailability [7]: 89% | chromatographic logD [8]: 3.3 | Stability [23]: Unstable | AUCED90 (Plasmodium falciparum [3]): < 6.1 µg.hr/ml/day | clearance (Mus musculus): 19.5 mL/min/kg | half-life [9]: 84 min | ED90 (Plasmodium falciparum [4]): < 20 mg/kg

CN(C)Cc1ccc(Nc2nnc(-c3cccc(-c4cccnc4)c3)o2)cc1
IC50 (Plasmodium falciparum [1]): 0.03 µM

CN1CCc2ccc(Nc3nnc(-c4cc(-c5cccnc5)cc(C(F)(F)F)c4)o3)cc2C1
solubility [2]: 1.2 µg/mL (≈ 2.66 µM) | IC50 (Plasmodium falciparum [1]): 0.02 µM | Vd [11]: 3.5 L/kg | Ratio IC50 (Plasmodium falciparum [13]): 1 | bioavailability [7]: 90% | Ratio IC50 (Plasmodium falciparum [14]): 1 | Ratio IC50 (Plasmodium falciparum [15]): 1 | AUCED90 (Plasmodium falciparum [3]): 2.2 µg.hr/ml/day | clearance [24]: 42 to 43 mL/min/kg | Ratio IC50 (Plasmodium falciparum [16]): 1 | Ratio IC50 (Plasmodium falciparum [17]): 1 | Ratio IC50 (Plasmodium falciparum [18]): 1 | intrinsic clearance (Liver): 0.9 mL/min/g | Ratio IC50 [19]: 1 | ED90 (Plasmodium falciparum [4]): 9.3 mg/kg | Ratio IC50 [21]: 1

CN1CCc2ccc(Nc3nnc(-c4cccc(-c5cccnc5)c4)o3)cc2C1
IC50 (Plasmodium falciparum [1]): 0.1 µM | intrinsic clearance (Liver): 1.8 mL/min/g

CN1CCCc2ccc(Nc3nnc(-c4cccc(-c5cccnc5)c4)o3)cc2C1
IC50 (Plasmodium falciparum [1]): 0.66 µM | intrinsic clearance (Liver): 9.3 mL/min/g

CN1CCc2ccc(Nc3nnc(-c4cc(OC(F)(F)F)cc(-c5cccnc5)c4)o3)cc2C1
IC50 (Plasmodium falciparum [1]): 0.22 µM | intrinsic clearance (Liver): < 0.5 mL/min/g

FC(F)(F)c1cccc(Nc2nnc(-c3cccc(-c4cccnc4)c3)o2)c1
IC50 (Plasmodium falciparum [1]): 0.69 µM | intrinsic clearance (Liver): 3.3 mL/min/g

CN1CCc2ncc(Nc3nnc(-c4cc(-c5cccnc5)cc(C(F)(F)F)c4)o3)cc2C1
solubility [2]: 68 µg/mL (≈ 150 µM) | IC50 (Plasmodium falciparum [1]): 0.03 µM | Activity (Plasmodium falciparum [25]): inactive

CN1CCc2ccc(Nc3nnc(-c4cccc(-c5cccnc5)c4)o3)nc2C1
IC50 (Plasmodium falciparum [1]): 0.13 µM

CN1Cc2ccc(Nc3nnc(-c4cccc(-c5cccnc5)c4)o3)cc2C1
IC50 (Plasmodium falciparum [1]): 0.07 µM | intrinsic clearance (Liver): 5.1 mL/min/g

Source: ChEMBL document CHEMBL4017499, “The Discovery of Novel Antimalarial Aminoxadiazoles as a Promising Nonendoperoxide Scaffold” (J Med Chem, 2017)
